Active and inactive are the calls of the source. The calls are words filed in the database; no cut-off is given here.
What was measured:
[1] = molecular target: T1, Polyunsaturated fatty acid 5-lipoxygenase (Homo sapiens, UniProt P09917); test: Inhibition of 5-LO in human PMNL assessed as reduction in 5-LO product formation pre-incubated for 15 mins before addition of arachidonic acid substrate by HPLC analysis
T1 sequence (P09917 whole entry): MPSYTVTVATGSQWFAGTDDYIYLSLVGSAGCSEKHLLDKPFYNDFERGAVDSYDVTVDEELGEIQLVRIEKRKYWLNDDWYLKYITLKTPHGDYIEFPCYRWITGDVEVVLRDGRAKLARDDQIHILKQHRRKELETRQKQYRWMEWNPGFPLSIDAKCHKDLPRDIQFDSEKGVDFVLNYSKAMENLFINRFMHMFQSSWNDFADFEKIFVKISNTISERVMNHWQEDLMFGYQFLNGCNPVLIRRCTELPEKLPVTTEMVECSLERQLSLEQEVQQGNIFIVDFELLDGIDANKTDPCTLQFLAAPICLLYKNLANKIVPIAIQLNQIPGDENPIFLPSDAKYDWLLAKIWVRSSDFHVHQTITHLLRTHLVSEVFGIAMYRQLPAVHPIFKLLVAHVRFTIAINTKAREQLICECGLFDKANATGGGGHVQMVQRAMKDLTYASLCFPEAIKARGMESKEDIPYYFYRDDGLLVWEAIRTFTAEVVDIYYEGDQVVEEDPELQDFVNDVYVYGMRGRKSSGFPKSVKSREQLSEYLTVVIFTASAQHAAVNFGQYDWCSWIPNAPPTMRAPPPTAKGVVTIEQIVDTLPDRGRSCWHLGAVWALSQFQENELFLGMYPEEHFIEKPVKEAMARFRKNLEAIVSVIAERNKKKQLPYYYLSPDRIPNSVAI

[2] = molecular target: T2, Presenilin-1 (Homo sapiens, UniProt P49768); test: Activation of wild-type human presenilin-1 stably overexpressed in CHO cells co-expressing wild-type human amyloid precursor protein assessed as amyloid beta 38 formation after 24 hrs by ELISA; type: cell-based
[3] = molecular target: T3, Peroxisome proliferator-activated receptor gamma (Homo sapiens, UniProt P37231); test: Activation of human PPARgamma ligand binding domain expressed in COS7 cells by dual luciferase reporter gene assay; type: cell-based, COS-7
T3 sequence (P37231 whole entry): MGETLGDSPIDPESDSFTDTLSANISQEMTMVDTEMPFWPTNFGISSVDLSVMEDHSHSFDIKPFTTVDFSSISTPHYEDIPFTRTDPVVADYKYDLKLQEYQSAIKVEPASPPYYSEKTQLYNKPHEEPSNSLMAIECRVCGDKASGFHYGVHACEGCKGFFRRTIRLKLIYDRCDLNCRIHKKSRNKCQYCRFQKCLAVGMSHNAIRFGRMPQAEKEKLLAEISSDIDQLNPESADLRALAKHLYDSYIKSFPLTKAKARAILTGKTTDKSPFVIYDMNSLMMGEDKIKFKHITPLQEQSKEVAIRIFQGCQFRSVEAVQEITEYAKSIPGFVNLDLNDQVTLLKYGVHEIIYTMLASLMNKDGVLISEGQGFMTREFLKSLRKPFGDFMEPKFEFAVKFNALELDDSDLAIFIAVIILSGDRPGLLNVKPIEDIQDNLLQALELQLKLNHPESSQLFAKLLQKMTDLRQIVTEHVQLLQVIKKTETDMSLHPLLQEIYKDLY

[4] = molecular target: T2, Presenilin-1; test: Inhibition of wild-type human presenilin-1 stably overexpressed in CHO cells co-expressing wild-type human amyloid precursor protein assessed as inhibition of amyloid beta 42 formation after 24 hrs by ELISA; type: cell-based
[5] = molecular target: T4, Prostaglandin G/H synthase 2 (Homo sapiens, UniProt P35354); test: Inhibition of human recombinant COX2-mediated 12-HHT formation preincubated for 5 mins before arachidonic acid addition by HPLC analysis
T4 sequence (P35354 whole entry): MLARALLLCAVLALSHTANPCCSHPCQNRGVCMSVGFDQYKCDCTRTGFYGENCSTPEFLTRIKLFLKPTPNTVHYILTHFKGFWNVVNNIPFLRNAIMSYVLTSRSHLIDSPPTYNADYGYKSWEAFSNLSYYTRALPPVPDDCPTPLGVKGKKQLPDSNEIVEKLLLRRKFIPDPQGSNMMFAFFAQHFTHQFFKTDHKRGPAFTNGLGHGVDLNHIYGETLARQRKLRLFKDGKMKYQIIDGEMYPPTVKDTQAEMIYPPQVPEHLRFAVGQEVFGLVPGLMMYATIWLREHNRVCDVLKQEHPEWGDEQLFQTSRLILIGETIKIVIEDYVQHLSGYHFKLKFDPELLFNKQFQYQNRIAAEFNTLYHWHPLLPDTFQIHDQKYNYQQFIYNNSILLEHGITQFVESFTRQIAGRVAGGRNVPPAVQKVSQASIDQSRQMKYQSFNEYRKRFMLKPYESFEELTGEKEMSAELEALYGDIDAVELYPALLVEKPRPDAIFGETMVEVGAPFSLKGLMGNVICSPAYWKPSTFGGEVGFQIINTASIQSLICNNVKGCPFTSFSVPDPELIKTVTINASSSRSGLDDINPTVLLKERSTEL
Outline: (§1)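 Cell-free enzyme assays. Data given either as IC50 or as remaining enzyme activity at 10 µM test concentration.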

[6] = molecular target: T5, Prostaglandin G/H synthase 1 (Ovis aries, UniProt P05979); test: Inhibition of ovine COX1-mediated 12-HHT formation preincubated for 5 mins before arachidonic acid addition by HPLC analysis; outline: as §1
T5 sequence (P05979 whole entry): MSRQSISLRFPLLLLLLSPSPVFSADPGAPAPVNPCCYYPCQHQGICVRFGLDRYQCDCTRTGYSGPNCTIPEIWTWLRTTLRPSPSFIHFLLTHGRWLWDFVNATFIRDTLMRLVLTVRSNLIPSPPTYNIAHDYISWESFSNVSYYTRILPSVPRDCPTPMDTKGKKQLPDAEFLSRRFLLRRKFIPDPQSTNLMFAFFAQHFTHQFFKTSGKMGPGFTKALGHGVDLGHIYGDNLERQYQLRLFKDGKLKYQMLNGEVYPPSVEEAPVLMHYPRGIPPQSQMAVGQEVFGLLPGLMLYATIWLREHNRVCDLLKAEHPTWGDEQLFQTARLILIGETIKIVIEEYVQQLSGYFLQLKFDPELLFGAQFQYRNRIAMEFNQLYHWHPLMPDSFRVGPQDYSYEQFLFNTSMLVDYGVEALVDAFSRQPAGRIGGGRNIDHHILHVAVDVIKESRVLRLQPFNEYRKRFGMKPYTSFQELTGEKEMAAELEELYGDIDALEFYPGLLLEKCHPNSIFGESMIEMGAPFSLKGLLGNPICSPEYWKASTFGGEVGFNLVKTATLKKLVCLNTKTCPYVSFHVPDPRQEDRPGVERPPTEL

[7] = molecular target: T6, Peroxisome proliferator-activated receptor gamma (Homo sapiens) (UniProt P37231); test: Activation of human PPARgamma ligand binding domain expressed in COS7 cells by dual luciferase reporter gene assay relative to 1 uM pioglitazone; type: cell-based; settings: COS-7
T6 sequence (whole entry): T3 sequence (P37231 whole entry)

[8] = molecular target: T7, Prostaglandin G/H synthase 2 (Homo sapiens) (UniProt P35354); test: Inhibition of human recombinant COX2-mediated 12-HHT formation assessed as remaining activity at 10 uM preincubated for 5 mins before arachidonic acid addition by HPLC analysis; outline: as §1
T7 sequence (whole entry): T4 sequence (P35354 whole entry)

[9] = molecular target: T8, Prostaglandin G/H synthase 1 (Ovis aries) (UniProt P05979); test: Inhibition of ovine COX1-mediated 12-HHT formation assessed as remaining activity at 10 uM preincubated for 5 mins before arachidonic acid addition by HPLC analysis; outline: as §1
T8 sequence (whole entry): T5 sequence (P05979 whole entry)

[10] = molecular target: T9, Prostaglandin E synthase (Homo sapiens, UniProt O14684); test: Inhibition of mPGES-1-mediated PGE2 formation in interleukin-1beta-stimulated human A549 microsomal membranes preincubated for 15 mins before PGH2 addition by RP-HPLC analysis
T9 sequence (O14684 whole entry): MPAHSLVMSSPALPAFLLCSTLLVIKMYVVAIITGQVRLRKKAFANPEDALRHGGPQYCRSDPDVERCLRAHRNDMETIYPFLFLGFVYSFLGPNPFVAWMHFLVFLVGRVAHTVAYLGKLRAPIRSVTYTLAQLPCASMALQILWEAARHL

[11] = molecular target: T6, Peroxisome proliferator-activated receptor gamma (Homo sapiens); test: Activation of human PPARgamma ligand binding domain expressed in COS7 cells at 10 uM by dual luciferase reporter gene assay; type: cell-based; settings: COS-7

SMILES | IC50 ([1]; read-out: IC50) [µM] | EC50 [2] [µM] | EC50 ([3]; cos-7) | IC50 [4] [µM] | IC50 [1] | IC50 [5] [µM] | IC50 [6] [µM] | max activation [7] | Activity [8] [%] | Activity [9] [%] | EC50 ([3]; read-out: EC50) [µM] | IC50 [10] [µM] | Activity [11] [%]
CCCC/C(=C\c1cc(OCc2ccc(-c3csc(C)n3)cc2)ccc1OCc1ccc(C(F)(F)F)cc1)C(=O)O | 6.7 | 2.2 | Not Active | 20.2 |  |  |  |  |  |  |  |  | 
CCCC/C(=C\c1cc(OCc2ccc(-c3ccccc3)cc2)ccc1OCc1ccc(C(F)(F)F)cc1)C(=O)O |  | 3.2 | Not Active | 11.9 | Not Active |  |  |  |  |  |  |  | 
CCCC/C(=C\c1cc(OCC(c2ccccc2)c2ccccc2)ccc1OCc1ccc(C(F)(F)F)cc1)C(=O)O | 0.25 | 11.2 |  | 11.4 |  | > 10 | > 10 | 97% | 79.5 | 61.1 | 1.26 | > 10 | 
CCCC/C(=C\c1cc(OCc2ccc(CCCC)cc2)ccc1OCc1ccc(C(F)(F)F)cc1)C(=O)O |  | 4.4 | Not Active | 4.4 | Not Active |  |  |  |  |  |  |  | 
CCCC/C(=C\c1cc(OCc2ccccc2)ccc1OCc1ccc(C(F)(F)F)cc1)C(=O)O | 0.55 | 14.1 |  | 19.3 |  | > 10 | > 10 | 108% | 84.8 | 86.6 | 11.7 | 5.6 | 
CCCC/C(=C\c1cc(OCc2ccc(OCc3ccccc3)cc2)ccc1OCc1ccc(C(F)(F)F)cc1)C(=O)O |  | 1.8 | Not Active | 8.5 | Not Active |  |  |  |  |  |  |  | 
CCCC/C(=C\c1cc(OCc2ccc(Cl)c(Cl)c2)ccc1OCc1ccc(C(F)(F)F)cc1)C(=O)O | 0.3 | 3.2 |  | 2 |  | > 10 | > 10 | 56% | 73.3 | 59.4 | 2.11 | 1.6 | 
CCCC/C(=C\c1cc(OCc2ccc(F)cc2)ccc1OCc1ccc(C(F)(F)F)cc1)C(=O)O | 0.5 | 13.8 |  | 7 |  | > 10 | > 10 | 76% | 84.2 | 78.4 | 5.17 | 4.9 | 
CCCC/C(=C\c1cc(OCc2ccc(C(F)(F)F)cc2)ccc1OCc1ccc(C(F)(F)F)cc1)C(=O)O |  | 1.1 |  | 1.2 |  | > 10 | > 10 |  |  |  |  | > 10 | 
CCCC/C(=C\c1cc(OCc2ccc(OCCN3CCOCC3)cc2)ccc1OCc1ccc(C(F)(F)F)cc1)C(=O)O | 0.9 | 0.97 |  | 2.2 |  | > 10 | > 10 | 66% | 95 | 91.3 | 3.77 | 8.7 | 
CCCCC(Sc1nc(OCCC2CCCCC2)cc(OCCC2CCCCC2)n1)C(=O)O (centres undefined) |  | 4.6 |  | 5.1 |  |  |  | 71% |  |  |  |  | 
CCCC/C(=C\c1cc(OCc2cccnc2)ccc1OCc1ccc(C(F)(F)F)cc1)C(=O)O | 2.3 | 23.2 |  | 32.1 |  |  |  | 120% |  |  | 2.56 |  | 
CCCC/C(=C\c1cc(O)ccc1OCc1ccc(C(F)(F)F)cc1)C(=O)O |  | > 40 |  | > 40 | Not Active |  |  |  |  |  |  |  | 48
CCCC/C(=C\c1cc(OCc2csc(-c3ccc(C(F)(F)F)cc3)n2)ccc1OCc1ccc(C(F)(F)F)cc1)C(=O)O | 0.9 | 10.7 | Not Active | 2.3 |  | > 10 | > 10 | inactive | 84.4 | 73.5 |  | > 10 | 
CCCC/C(=C\c1cc(OCc2ccc(Oc3ccccn3)cc2)ccc1OCc1ccc(C(F)(F)F)cc1)C(=O)O | 0.2 | 4.5 | Not Active | 5 |  | > 10 | > 10 |  | 91.1 | 75.7 |  | 10 | 
CCCC/C(=C\c1cc(Oc2ccccc2)ccc1OCc1ccc(C(F)(F)F)cc1)C(=O)O | 2.1 | 15.6 |  | 14.9 |  |  |  | 76% |  |  | 0.72 |  | 
CCCC/C(=C\c1cc(OC/C=C/c2ccccc2)ccc1OCc1ccc(C(F)(F)F)cc1)C(=O)O | 0.75 | 2.5 |  | 4.1 |  | > 10 | > 10 | 56% | 77.7 | 69.5 | 12.9 | 5 | 
CCCC/C(=C\c1cc(-c2ccccc2)ccc1OCc1ccc(C(F)(F)F)cc1)C(=O)O | 5.7 | 12 |  | 11.9 |  |  |  |  |  |  |  |  | 26
CCCCC(Sc1nc(OCCc2ccccc2)cc(OCCc2ccccc2)n1)C(=O)O (centres undefined) |  | 11.3 |  | 22.8 |  |  |  | 61% |  |  |  |  | 

From ChEMBL document CHEMBL3397016, “SAR-studies of γ-secretase modulators with PPARγ-agonistic and 5-lipoxygenase-inhibitory activity for Alzheimer's disease” (Bioorg Med Chem Lett, 2015)
